Experimental data from ChEMBL document CHEMBL1126327, “Synthesis and antihypertensive activity of 3-[(substituted-carbonyl)amino]-2H-1-benzopyrans” (1992).

Assays:
Assay type in all cases: functional
Rattus norvegicus [1] = assay: Compound was evaluated for oral antihypertensive activity in spontaneously hypertensive rats at a dose of 0.1 mg/kg (po)
Procedure, shortened: (§1)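 Conscious spontaneously hypertensive rats (Okamoto-derived, 14-24 weeks old; systolic pressure >180 mmHg counted as hypertensive) dosed by oral needle into the esophagus as a solution or suspension in 1% w/v methylcellulose. Systolic pressure was taken by tail-cuff, each reading the mean of at least five recordings, before dosing and at intervals up to 6 h. The maximum fall was recorded.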

Rattus norvegicus [2] = assay: Oral antihypertensive activity in spontaneously hypertensive rats at a dose of 0.3 mg/kg (po); procedure, shortened: as §1
Rattus norvegicus [3] = assay: Compound was evaluated for oral antihypertensive activity in spontaneously hypertensive rats at a dose of 1.0 mg/kg (po); procedure, shortened: as §1
Rattus norvegicus [4] = assay: Oral antihypertensive activity in spontaneously hypertensive rats at a dose of 10 mg/kg (po); procedure, shortened: as §1
Rattus norvegicus [5] = assay: Oral antihypertensive activity in spontaneously hypertensive rats at a dose of 3 mg/kg (po); procedure, shortened: as §1
Rattus norvegicus [6] = assay: Oral antihypertensive activity in spontaneously hypertensive rats at a dose of 1 mg/kg (po); procedure, shortened: as §1
Rattus norvegicus [7] = assay: Compound was evaluated for oral antihypertensive activity in spontaneously hypertensive rats at a dose of 1 mg/Kg (po); procedure, shortened: as §1
Rattus norvegicus [8] = assay: Compound was evaluated for oral antihypertensive activity in spontaneously hypertensive rats at a dose of 10 mg/Kg (po); procedure, shortened: as §1
Rattus norvegicus [9] = assay: Compound was evaluated for oral antihypertensive activity in spontaneously hypertensive rats at a dose of 3 mg/Kg (po); procedure, shortened: as §1

CC(C)(C)NC(=O)N[C@@H]1C(O)c2cc(C#N)ccc2OC1(C)C (some centres not stated)
Max fall in blood pressure (Rattus norvegicus [1]): -19% | Max fall in blood pressure (Rattus norvegicus [2]): -40% | Max fall in blood pressure (Rattus norvegicus [3]): -63%

CC1(C)Oc2ccc(C#N)cc2C(O)[C@H]1N1CCCCC1=O (some centres not stated)
Max fall in blood pressure (Rattus norvegicus [4]): -16% | Max fall in blood pressure (Rattus norvegicus [5]): -20%

CC1(C)Oc2ccc(C#N)cc2C(O)[C@H]1NC(=O)NC1CCCCC1 (some centres not stated)
Max fall in blood pressure (Rattus norvegicus [5]): -14%

CC1(C)Oc2ccc(C#N)cc2C(O)[C@H]1NC(=O)c1ccccn1 (some centres not stated)
Max fall in blood pressure (Rattus norvegicus [6]): -18% | Max fall in blood pressure (Rattus norvegicus [5]): -15%

COC1c2cc(C#N)ccc2OC(C)(C)[C@@H]1NC(=O)OC(C)(C)C (some centres not stated)
Max fall in blood pressure (Rattus norvegicus [5]): -39%

CC(C)NC(=O)N[C@@H]1C(O)c2cc(C#N)ccc2OC1(C)C (some centres not stated)
Max fall in blood pressure (Rattus norvegicus [2]): -22% | Max fall in blood pressure (Rattus norvegicus [6]): -26%

CC1(C)Oc2ccc(C#N)cc2C(O)[C@H]1NC(=O)C1CCCCC1 (some centres not stated)
Max fall in blood pressure (Rattus norvegicus [6]): -11% | Max fall in blood pressure (Rattus norvegicus [5]): -9%

CCNC(=O)N[C@@H]1C(O)c2cc(C#N)ccc2OC1(C)C (some centres not stated)
Max fall in blood pressure (Rattus norvegicus [6]): -13% | Max fall in blood pressure (Rattus norvegicus [5]): -18%

CNC(=O)N[C@@H]1C(O)c2cc(C#N)ccc2OC1(C)C (some centres not stated)
Max fall in blood pressure (Rattus norvegicus [4]): -24% | Max fall in blood pressure (Rattus norvegicus [5]): -8%

CN(C)C(=O)N[C@@H]1C(O)c2cc(C#N)ccc2OC1(C)C (some centres not stated)
Max fall in blood pressure (Rattus norvegicus [5]): -27%

CC(C)(C)CC(=O)N[C@@H]1C(O)c2cc(C#N)ccc2OC1(C)C (some centres not stated)
Max fall in blood pressure (Rattus norvegicus [6]): -9% | Max fall in blood pressure (Rattus norvegicus [5]): -27%

CC1(C)Oc2ccc(C#N)cc2C(O)[C@H]1NC(=O)c1ccc(F)c(F)c1 (some centres not stated)
Max fall in blood pressure (Rattus norvegicus [6]): -6% | Max fall in blood pressure (Rattus norvegicus [5]): -37%

CC(C)/N=C(\S)N[C@@H]1C(O)c2cc(C#N)ccc2OC1(C)C (some centres not stated)
Max fall in blood pressure (Rattus norvegicus [2]): -49%

CC(C)(C)OC(=O)N[C@@H]1C(O)c2cc(C#N)ccc2OC1(C)C (some centres not stated)
Max fall in blood pressure (Rattus norvegicus [7]): -14% | Max fall in blood pressure (Rattus norvegicus [8]): -49% | Max fall in blood pressure (Rattus norvegicus [9]): -30%

CC(C)(C)NC(=O)N[C@@H]1C(O)c2cc(C(F)(F)F)ccc2OC1(C)C (some centres not stated)
Max fall in blood pressure (Rattus norvegicus [6]): -31%

CC(C)(C)C(=O)N[C@@H]1C(O)c2cc(C#N)ccc2OC1(C)C (some centres not stated)
Max fall in blood pressure (Rattus norvegicus [2]): -30% | Max fall in blood pressure (Rattus norvegicus [6]): -36%

CCCNC(=O)N[C@@H]1C(O)c2cc(C#N)ccc2OC1(C)C (some centres not stated)
Max fall in blood pressure (Rattus norvegicus [6]): -10% | Max fall in blood pressure (Rattus norvegicus [5]): -32%

CC1(C)Oc2ccc(C#N)cc2C(O)[C@H]1NC(=O)c1ccc(F)cc1 (some centres not stated)
Max fall in blood pressure (Rattus norvegicus [6]): -22% | Max fall in blood pressure (Rattus norvegicus [5]): -42%

CC(C)(C)OC(=O)N[C@@H]1Cc2cc(C#N)ccc2OC1(C)C
Max fall in blood pressure (Rattus norvegicus [4]): -30% | Max fall in blood pressure (Rattus norvegicus [5]): -26%

CC1(C)Oc2ccc(C#N)cc2C(O)[C@H]1NC(=O)c1ccccc1 (some centres not stated)
Max fall in blood pressure (Rattus norvegicus [5]): -20%

CC(C)(C)OC(=O)N[C@@H]1C(N)c2cc(C#N)ccc2OC1(C)C (some centres not stated)
Max fall in blood pressure (Rattus norvegicus [4]): -25%

CC(C)(C)NC(=O)N[C@@H]1Cc2cc(C#N)ccc2OC1(C)C
Max fall in blood pressure (Rattus norvegicus [2]): -27%

CC(C)C(=O)N[C@@H]1C(O)c2cc(C#N)ccc2OC1(C)C (some centres not stated)
Max fall in blood pressure (Rattus norvegicus [1]): -22% | Max fall in blood pressure (Rattus norvegicus [2]): -39%

CC(=O)N[C@@H]1C(O)c2cc(C#N)ccc2OC1(C)C (some centres not stated)
Max fall in blood pressure (Rattus norvegicus [4]): -32% | Max fall in blood pressure (Rattus norvegicus [5]): -14%

CC(C)(C)NC(=O)N[C@@H]1C(O)c2cc(Cl)ccc2OC1(C)C (some centres not stated)
Max fall in blood pressure (Rattus norvegicus [2]): -16% | Max fall in blood pressure (Rattus norvegicus [5]): -34%

CC1(C)Oc2ccc(C#N)cc2C(N2CCCC2=O)C1O (configuration not stated) [CROMAKALIM]
Max fall in blood pressure (Rattus norvegicus [1]): -13% | Max fall in blood pressure (Rattus norvegicus [2]): -39% | Max fall in blood pressure (Rattus norvegicus [6]): -47%
